hERG rescue: hERG rescue from dofetilide block, primary screen, cell-based, CHO-hERG, FluxOR thallium flux, dofetilide IC70. Voltage-gated inwardly rectifying potassium channel KCNH2 (Homo sapiens), Q12809. dofetilide IC70 present. activation (rescue from dofetilide block), less the hit threshold, % at 10 µM. actives 0.51% (n = 310,000);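 active = activation above the mean of controls blocked by dofetilide plus 5 SD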;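 also: thallium influx through hERG after potassium depolarization seen as dye fluorescence rise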
KCC2 mod: KCC2 cotransporter modulators, thallium flux, primary screen, cell-based, HEK293 KCC2, FluoZin-2 fluorescence, MLSMR | Solute carrier family 12 member 5 (Homo sapiens), Q9H2X9 | KCC2 cells, thallium flux FluoZin-2 fluorescence | B-score of Tl+ flux slope (higher = more flux/activation; lower = inhibition) at 10 µM | actives 2.2% (n = 190,000);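 active = thallium flux slope and its plate-corrected score both differing from the plate sample mean at a set confidence after two filtering rounds, in either direction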;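 also: slope of fluorescence scaled to starting intensity during 10 to 20 s after thallium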
KCNK9 block: KCNK9 potassium channel inhibitors, primary screen, HEK293 cells, thallium flux. FluxOR thallium flux fluorescence; stronger effect = lower value. B-score at 10 µM. actives 1.2% (n = 310,000);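 active = ratio B-score over 3 SD below the library mean, with starting fluorescence within 5 SD of its mean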;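 also: negative B-score means less thallium flux so channel inhibition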
KCNQ1 block: inhibitors of human KCNQ1 channel, primary screen, cell-based, thallium flux, high-throughput | AID 2642, 2010 | B-score at 10 µM | actives 1.3% (n = 310,000) | CHO-K1 KCNQ1, FluxOR thallium flux fluorescence; stronger effect = higher value | Potassium voltage-gated channel subfamily KQT member 1 (Homo sapiens), P51787;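 active = compounds whose thallium flux B-score, printed positive for inhibition, exceeds three library SD while starting fluorescence stays within three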;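 also: channel opened by potassium depolarization with thallium stimulus after 20 min compound exposure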
KCNK3 block: human KCNK3 channel inhibitors, primary screen, CHO cells, FluxOR thallium flux, B-score | Potassium channel subfamily K member 3 (Homo sapiens), O14649 | actives 0.84% (n = 340,000) | AID 602410, 2012 | FluxOR fluorescence; stronger effect = lower value | B-score at 10 µM;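 active = B-score under library mean minus 4 SD, starting fluorescence ratio at most library mean plus 5 SD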;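 also: more negative B-score means stronger inhibition of thallium flux through KCNK3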
Target sequence (O14649 whole entry, looked up): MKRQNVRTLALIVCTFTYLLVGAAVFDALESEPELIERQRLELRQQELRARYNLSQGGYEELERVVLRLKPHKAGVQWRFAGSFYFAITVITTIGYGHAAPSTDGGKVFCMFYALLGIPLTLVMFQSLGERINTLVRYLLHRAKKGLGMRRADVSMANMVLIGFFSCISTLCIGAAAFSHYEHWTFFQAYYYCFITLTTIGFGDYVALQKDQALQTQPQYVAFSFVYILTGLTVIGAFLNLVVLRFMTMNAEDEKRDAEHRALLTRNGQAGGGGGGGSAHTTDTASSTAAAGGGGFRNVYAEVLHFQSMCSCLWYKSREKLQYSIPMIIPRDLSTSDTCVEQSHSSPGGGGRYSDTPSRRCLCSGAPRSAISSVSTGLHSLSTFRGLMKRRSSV
KCNQ1 pot: potentiators or activators of KCNQ1 channel, primary screen, cell-based, thallium flux, high-throughput | Potassium voltage-gated channel subfamily KQT member 1 (Homo sapiens), P51787 | CHO-K1 KCNQ1, thallium flux FluxOR fluorescence; stronger effect = higher value | B-score at 10 µM | actives 0.35% (n = 310,000) | AID 2648, 2010;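 active = fluorescence ratio B-score, a plate-corrected score, at least three library SD, with initial intensity B-score within 5 SD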
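Assay system: stable KCNQ1 CHO-K1 line; medium: assay buffer, equal DMSO in all wells; timing: 90 min dye loading and 20 min compound exposure, both at room temperature; technique: kinetic FluxOR thallium fluorescence, 10-s 1-Hz baseline, 110-s post-stimulus read; read-out basis: B score of baseline-normalized fluorescence ratio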
* hit, by the source's call; i = inactive; / = not tested or not shown; ! = repeats disagree. In the library only some 4.1% were active in any assay of this set; here they are far more common.

SMILES | hERG rescue | KCC2 mod | KCNK9 block | KCNQ1 block | KCNK3 block | KCNQ1 pot
CC(=O)NC(Cc1cc(C)ccc1C)C(=O)N1CCN(C(=O)Nc2ccc(C(C)=O)cc2)CC1 (centres undefined) | -8.7 | -1.14 | i | i | i | i
CCc1ccccc1NC(=O)c1cc([N+](=O)[O-])ccc1N1CCOCC1 | -5.1 | / | i | i | i | i
Cc1ccc(S(=O)(=O)N2CCOCC2)cc1C(=O)OCC(=O)N(Cc1ccccc1)C(C)C | / | / | / | / | i | /
N/C(=N\OC(=O)c1ccccc1Br)c1cccc([N+](=O)[O-])c1 | -6.8 | / | -7.13* | i | i | i
CC[C@H](C)[C@H](NC(N)=O)C(=O)OCC(=O)NCc1ccc(Cl)cc1 | -4.5 | -0.209 | i | i | i | i
CCCCOC(=S)NC(=O)c1sc2ccccc2c1Cl | 31.2* | 46.8* | i | i | i | 53*
CCCCN(C(=O)C1=NN(c2ccccc2)C(=O)CC1)c1c(N)n(CCC)c(=O)[nH]c1=O | / | / | / | / | i | /
Cc1cc(=O)oc2cc(OCc3ccc(C(=O)OCC(=O)NC4CCS(=O)(=O)C4)cc3)ccc12 (centres undefined) | -6.0 | -0.734 | i | i | i | i
COc1cc(/C=C2\SC(=S)N(NC(=O)c3ccccc3O)C2=O)ccc1O | 3.6 | / | i | 6* | i | i
CCOc1ccc(C2c3[nH]c4ccccc4c3CCN2CCCn2cccn2)cc1 (centres undefined) | -11.1 | / | i | 6* | i | i
COC(=O)c1ccc(=O)n(-c2ccc(OC)cc2)c1 | -2.8 | 8.16* | i | i | i | i
CCC1=NN(C(=O)COc2ccccc2)C(O)(c2ccncc2)C1 (centres undefined) | -1.0 | 0.0286 | i | i | i | i
Cn1ccc(NC(=O)Nc2cccc([N+](=O)[O-])c2)n1 | -12.4 | 0.0284 | i | 6* | i | i
O=C(NCc1ccncc1)C(=O)Nc1nc(C23CC4CC(CC(C4)C2)C3)cs1 | -9.0 | 0.236 | i | i | i | i
Cc1ccc(NC(=S)NCCC(c2ccccc2)c2ccccc2)c(C)c1 | -10.6 | 0.467 | i | i | i | i
COc1ccc(C2CC(c3ccc(Br)cc3)=NN2C(=S)Nc2ccccc2)cc1 (centres undefined) | -4.6 | 1.55 | i | i | i | i
Cc1ccc(C(=O)O/N=C/c2c(Cl)n(C)c3ccccc23)cc1 | -0.5 | -0.393 | i | i | i | i
CCOCC(O)CNC(=O)c1ccc(OC2CCN(C(=O)c3cccnc3)CC2)cc1 (centres undefined) | -5.2 | 0.228 | i | i | i | i
O=C1C=C(O)C(n2cncn2)C(c2ccc(F)cc2)C1 (centres undefined) | 5.2* | 1.17 | i | i | i | i
CCN(CC)c1ccc(C(=O)OCC(=O)Nc2ncccn2)cc1 | / | / | / | / | i | /
CC(Oc1ccc(Cl)cc1)C(=O)Nc1ccc(S(=O)(=O)N2CCOCC2)cc1 (centres undefined) | -6.5 | / | i | i | i | i
COc1ccc(-n2cc(-c3ccc(C)cc3)[n+]3c2SCC3)cc1 | -19.5 | 0.296 | i | 7* | i | i
CN(C)CCCOC(=O)c1sc2ccccc2c1Cl | -8.5 | -1.1 | i | i | i | i
O=c1/c(=C\c2cc([N+](=O)[O-])cc([N+](=O)[O-])c2O)sc2nc3ccccc3n12 | / | -3.3* | / | / | i | /
COc1ccc(C=C2c3ccccc3C(=O)c3ccccc32)c(OC)c1 | -5.3 | -1.1 | -8.7* | i | i | i
SMILES | hERG rescue | KCC2 mod | KCNK9 block | KCNQ1 block | KCNK3 block | KCNQ1 pot
CCn1c(NC(=S)Nc2ccccc2)nc2ccccc21 | -12.8 | 13* | i | i | i | i
CC(C)NC(=O)/C(C#N)=C\c1ccc(N(C)C)o1 | -20.6 | -0.657 | -6.97* | i | i | i
Cc1ccccc1C(=O)NC(=S)NCCc1ccccc1 | -3.3 | 8.3* | i | i | i | i
O=C(NC(=S)Nc1ccc(Cl)cn1)c1cccs1 | -0.3 | 21.2* | i | i | i | 8*
COCCN(C(=O)CNC(=O)c1cccs1)C(C(=O)NC1CCCC1)c1cccs1 (centres undefined) | -5.9 | -0.0519 | i | i | i | i
Cc1ccccc1Cc1c(C)nc2c(C(=O)NCc3ccc4c(c3)OCO4)cnn2c1C | -5.0 | -0.0723 | i | i | i | i
CCOc1ccc2[nH]c(C(=O)N/N=C/c3ccccc3OC)cc2c1 | -7.5 | / | -7.92* | i | i | i
O=C(NC12CC3CC(CC(C3)C1)C2)N1CCN(C2CCCCC2)CC1 | -5.0 | 1.12 | i | i | i | i
CCOc1ccccc1NC(=O)C(=O)CC(=O)c1cccc(OC)c1 | 12.0* | / | i | i | i | 16*
C[C@@H](C(=O)N1CCNCC1)n1cc(CCCN=C(N)N)nn1 | -6.1 | 2.03* | i | i | i | i
CC(=O)CCC(=O)N1CCCC(CNC(=O)c2ccc(-c3ccccc3)cc2)C1 (centres undefined) | -15.2 | -1.93 | i | i | i | i
CCCCC(=O)NC(Nc1sc2c(c1C(N)=O)CCCC2)(C(=O)OCC)C(F)(F)F (centres undefined) | -7.9 | -0.314 | i | i | i | i
CCN1CCCC1CNC(=O)c1cc2c(OC)c(OC)c(OC)cc2[nH]1 (centres undefined) | -3.8 | / | i | i | i | i
CC1CCCCC1NC(=O)c1ccc(NS(=O)(=O)c2ccc3[nH]c(=O)[nH]c3c2)cc1 (centres undefined) | -14.4 | / | i | i | i | i
COc1cccc(C(=O)Nc2ccc(NC(=O)Cc3ccccc3)cc2)c1 | -1.7 | / | i | i | i | i
COc1ccc(/C=C2\CN(Cc3ccccc3)C/C(=C\c3ccc(OC)cc3OC)C2=O)c(OC)c1 | -22.1 | -1.69 | i | i | i | i
O=C1/C(=C\c2cccc([N+](=O)[O-])c2O)SC(=S)N1Cc1ccccc1 | -20.0 | / | i | i | i | i
COc1ccc(C(=O)CSc2nnn(-c3cccc(NC(C)=O)c3)n2)cc1 | -11.0 | 0.546 | i | i | i | i
O=C(NC(=S)Nc1ccccc1N1CCOCC1)c1sc2ccccc2c1Cl | -6.5 | 3.03 | i | i | i | 13*
S=C(N/N=C/c1ccccc1)N1CCOCC1 | -1.2 | 16.3* | i | i | i | i
CCCCNc1c(-c2ccc(SC(C)CC)c(OC)c2)nc2ccc(C)cn12 (centres undefined) | -10.2 | / | i | 8* | i | i

Assay outcomes (PubChem BioAssay)
